Calls of active or inactive are those of the source.

The source of these data is ChEMBL document CHEMBL1121652, “Allylprodine analogues as receptor probes. Evidence that phenolic and nonphenolic ligands interact with different subsites on identical opioid receptors” (J Med Chem, 1981).

The species named for experiment [1] is Mus musculus. The experiment in a line: Narcotic antagonistic potency evaluated by morphine-induced Straub tail phenomenon in mice. Type of experiment: functional, organism-based. The note with it: read-out: pA2 (converted).
For experiment [2], the system named is Mus musculus. The experiment in a line: Compound was evaluated for antagonist activity only at subagonistic dose levels in mice by mouse hotplate procedure; Inactive at 15 umol/kg. Format: functional, organism-based.
For experiment [3], the species on record is Mus musculus. Put plainly: Compound was tested for narcotic agonist activity in mice by mouse hotplate procedure. Format: functional. In short, it runs like this: (§1)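 Male white Swiss-Webster mice, 25–35 g, at least five per dose. Baseline taken as three reaction times 15 min apart. Drug given s.c. in physiological saline. Hot plate read 10, 15 or 30 min after dosing, depending on compound class. Analgesia means postinjection time over double the control, with a 30 s cutoff. ED50 by probit analysis on free-base molar dose.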

The species entered for experiment [4] is Cavia porcellus. The experiment in a line: Relative agonist molar potency on the electrically stimulated guinea pig myenteric plexus longitudinal muscle preparation. Format: functional, Muscle tissue. In short, it runs like this:
(§2)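 Electrically stimulated guinea pig ileum myenteric plexus–longitudinal muscle, measuring inhibition of twitch. Compounds active at 10⁻⁷ M or below were run in at least three independent preparations. Reversibility was checked with naloxone 2 × 10⁻⁶ M in the bath.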

The species named for experiment [5] is Cavia porcellus. The experiment in a line: Relative agonist molar potency on the electrically stimulated guinea pig myenteric plexus longitudinal muscle preparation at 10e-6; Inactive. Type of experiment: functional. The conditions noted are these: Muscle tissue. A digest of the protocol:
as §2

Experiment [6] deals with Mus musculus. The experiment in a line: Compound was tested for narcotic agonist activity in mice by mouse hotplate procedure; Inactive at 110 uM/kg. Type of experiment: functional, organism-based. A digest of the protocol:
as §1

For experiment [7], the species on record is Mus musculus. The experiment in a line: Compound was evaluated for antagonist activity only at subagonistic dose levels in mice by mouse hotplate procedure. Format: functional.
Experiment [8] concerns Mus musculus. Put plainly: Compound was tested for narcotic agonist activity in mice by mouse hotplate procedure; Inactive at 100 uM/kg. Type of experiment: functional, organism-based. In short, it runs like this:
as §1

Experiment [9] concerns Mus musculus. The experiment in a line: Compound was evaluated for antagonist activity only at subagonistic dose levels in mice by mouse hotplate procedure; Inactive at 100 uM/kg. Format: functional, organism-based.
In experiment [10] the test system is Mus musculus. Put plainly: Compound was evaluated for antagonist activity only at subagonistic dose levels in mice by mouse hotplate procedure; Inactive at 115 uM/kg. Type of experiment: functional, organism-based.
Experiment [11] has as its system Mus musculus. Put plainly: Compound was tested for narcotic agonist activity in mice by mouse hotplate procedure; Inactive at 115 uM/kg. Format: functional, organism-based. A digest of the protocol: as §1
For experiment [12], the system named is Mus musculus. Put plainly: Compound was tested for narcotic agonist activity in mice by mouse hotplate procedure; Inactive at 60 uM/kg. Format: functional, organism-based. In short, it runs like this:
as §1

For experiment [13], the system named is Mus musculus. Put plainly: Compound was evaluated for antagonist activity only at subagonistic dose levels in mice by mouse hotplate procedure; Inactive at 60 uM/kg. Format: functional, organism-based.
In experiment [14] the test system is Mus musculus. The experiment in a line: Compound was tested for narcotic agonist activity in mice by mouse hotplate procedure; Inactive at 120 uM/kg. Format: functional, organism-based. In short, it runs like this:
as §1

Experiment [15] relates to Mus musculus. The experiment in a line: Compound was evaluated for antagonist activity only at subagonistic dose of 120 uM/kg levels in mice by mouse hotplate procedure. Type of experiment: functional.
The species entered for experiment [16] is Mus musculus. Put plainly: Compound was tested for narcotic agonist activity (effective dose) by mouse hotplate procedure.
For experiment [17], the system named is Mus musculus. Put plainly: Compound was evaluated for antagonist activity only at subagonistic dose levels in mice by mouse hotplate procedure; Inactive at 26 uM/kg. Type of experiment: functional, organism-based.
For experiment [18], the system named is Mus musculus. Put plainly: Compound was evaluated for antagonist activity only at subagonistic dose levels in mice by mouse hotplate procedure; Inactive at 17 uM/kg. Format: functional, organism-based.
Experiment [19] deals with Mus musculus. Put plainly: Compound was tested for narcotic agonist activity in mice by mouse hotplate procedure; Inactive at 55 uM/kg. Format: functional, organism-based. In short, it runs like this: as §1
Experiment [20] deals with Mus musculus. The experiment in a line: Compound was evaluated for antagonist activity only at subagonistic dose levels in mice by mouse hotplate procedure; Inactive at 30 umol/kg. Format: functional, organism-based.
The species named for experiment [21] is Mus musculus. Put plainly: Narcotic antagonistic potency evaluated in morphine-induced Straub tail phenomenon in mice. Type of experiment: functional, organism-based. The conditions noted are these: read-out: pA2 (converted).
The species entered for experiment [22] is Mus musculus. Put plainly: Compound was evaluated for antagonist activity only at subagonistic dose levels by mouse hotplate procedure. Type of experiment: functional.

Take `C=CC[C@@H]1CN(C)CC[C@@]1(OC(=O)CC)c1cccc(OC)c1`: the Kb in the experiment listed under Mus musculus [1] was ≥ 1000 nM. Also, the AD50 entry in the experiment with Mus musculus [2] is “inactive”. Also, the ED50 (in general, the midpoint of the dose-response relation) in the experiment filed under Mus musculus [3] worked out at 34.7 µmol/kg. This compound returned a Potency in the experiment filed under Cavia porcellus [4] of 0.12.

Take `C=CC[C@@H]1CN(CC=C)CC[C@@]1(OC(=O)CC)c1cccc(O)c1`: the Potency result in the experiment filed under Cavia porcellus [5] is “inactive”. In the experiment listed under Mus musculus [1], the Kb is ≥ 1000 nM. The ED50 result in the experiment on Mus musculus [6] is “inactive”. In the experiment filed under Mus musculus [7], this compound displayed an AD50 of 74.13 µM/kg.

On to `C=CC[C@@H]1CN(C)CC[C@@]1(OC(=O)CC)c1ccccc1`, for which, in the experiment filed under Mus musculus [1], the Kb is ≥ 1000 nM. In the experiment listed under Mus musculus [3], this compound gave a 50% effective dose (ED50) of 0.54 µmol/kg. In the experiment listed under Cavia porcellus [4], this compound had a Potency of 4.51.

On to `CCC[C@@H]1CN(C)CC[C@@]1(OC(=O)CC)c1cccc(O)c1`, for which the Potency result in the experiment listed under Cavia porcellus [5] was “inactive”. Further, the Kb in the experiment filed under Mus musculus [1] was ≥ 1000 nM. For the same compound, the ED50 entry with Mus musculus [8] is “inactive”. Moreover, in the experiment on Mus musculus [9], the AD50 result is “inactive”.

`C=CC[C@H]1CN(C)CC[C@@]1(OC(=O)CC)c1cccc(OC)c1`: in the experiment filed under Cavia porcellus [5], the Potency result was “inactive”. Moreover, the Kb in the experiment listed under Mus musculus [1] was ≥ 1000 nM. Also, the AD50 result in the experiment on Mus musculus [10] is “inactive”. Also, in the experiment with Mus musculus [11], the ED50 entry was “inactive”.

As to `C=CC[C@H]1CN(C)CC[C@@]1(OC(=O)CC)c1cccc(O)c1`, in the experiment listed under Cavia porcellus [5], the Potency result was “inactive”. For the same compound, the Kb in the experiment filed under Mus musculus [1] was ≥ 1000 nM. Moreover, in the experiment with Mus musculus [12], the ED50 entry is “inactive”. Besides, the AD50 entry with Mus musculus [13] was “inactive”.

For the compound `C=CC[C@@H]1CN(C)CC[C@@]1(OC(=O)CC)c1cccc(O)c1`, the Potency entry in the experiment filed under Cavia porcellus [5] is “inactive”. Also, in the experiment listed under Mus musculus [1], the Kb is ≥ 1000 nM. Also, the ED50 result in the experiment with Mus musculus [14] was “inactive”. The AD50 with Mus musculus [15] came to 12%.

In the experiment listed under Mus musculus [16], `CN1CC[C@]23c4c5ccc(O)c4O[C@H]2[C@@H](O)C=C[C@H]3[C@H]1C5` [MORPHINE] showed a median effective dose (ED50) of 12.4 µmol/kg.

On to `C=CC[C@@H]1CN(CC=C)CC[C@@]1(OC(=O)CC)c1cccc(OC)c1`, for which the Kb in the experiment listed under Mus musculus [1] was ≥ 1000 nM. The Inhibition (usually the percentage by which the read-out fell short of the control) in the experiment filed under Mus musculus [3] worked out at 17%. Moreover, in the experiment on Mus musculus [17], the AD50 entry is “inactive”. Further, the Potency in the experiment listed under Cavia porcellus [4] was found to be 0.033.

`CCC[C@H]1CN(C)CC[C@@]1(OC(=O)CC)c1cccc(O)c1`: the Potency result in the experiment listed under Cavia porcellus [5] was “inactive”. The Kb in the experiment filed under Mus musculus [1] was ≥ 1000 nM. Besides, in the experiment with Mus musculus [8], the ED50 result was “inactive”. The AD50 entry in the experiment on Mus musculus [9] was “inactive”.

As for `CCC(=O)OC1(c2cccc(O)c2)CCN(C)CC1`, the Kb in the experiment filed under Mus musculus [1] was ≥ 1000 nM. Moreover, the 50% effect level in the experiment listed under Mus musculus [3] (ED50) was put at a dose of 110 µmol/kg. Besides, the AD50 entry with Mus musculus [18] was “inactive”. The same compound returned a Potency in the experiment listed under Cavia porcellus [4] of 0.011.

With `C=CC[C@H]1CN(CC=C)CC[C@@]1(OC(=O)CC)c1cccc(O)c1`, the ED50 result in the experiment with Mus musculus [19] was “inactive”. In addition, the Potency entry in the experiment listed under Cavia porcellus [5] is “inactive”. Further, the Kb in the experiment filed under Mus musculus [1] is ≥ 1000 nM. The AD50 entry with Mus musculus [20] is “inactive”.

Regarding `O=C1CC[C@@]2(O)[C@H]3Cc4ccc(O)c5c4[C@@]2(CCN3CC2CC2)[C@H]1O5` [NALTREXONE], in the experiment filed under Mus musculus [21], the Kb is > 1000 nM. The AD50 in the experiment filed under Mus musculus [22] was 0.031 µM/kg.

For `C=CCN1CC[C@]23c4c5ccc(O)c4O[C@H]2C(=O)CC[C@@]3(O)[C@H]1C5` [NALOXONE], the Kb in the experiment filed under Mus musculus [21] was 2.95 nM.
